The target of series [1] is T1, Peroxisome proliferator-activated receptor gamma (Homo sapiens) (UniProt P37231).
T1 sequence (whole entry): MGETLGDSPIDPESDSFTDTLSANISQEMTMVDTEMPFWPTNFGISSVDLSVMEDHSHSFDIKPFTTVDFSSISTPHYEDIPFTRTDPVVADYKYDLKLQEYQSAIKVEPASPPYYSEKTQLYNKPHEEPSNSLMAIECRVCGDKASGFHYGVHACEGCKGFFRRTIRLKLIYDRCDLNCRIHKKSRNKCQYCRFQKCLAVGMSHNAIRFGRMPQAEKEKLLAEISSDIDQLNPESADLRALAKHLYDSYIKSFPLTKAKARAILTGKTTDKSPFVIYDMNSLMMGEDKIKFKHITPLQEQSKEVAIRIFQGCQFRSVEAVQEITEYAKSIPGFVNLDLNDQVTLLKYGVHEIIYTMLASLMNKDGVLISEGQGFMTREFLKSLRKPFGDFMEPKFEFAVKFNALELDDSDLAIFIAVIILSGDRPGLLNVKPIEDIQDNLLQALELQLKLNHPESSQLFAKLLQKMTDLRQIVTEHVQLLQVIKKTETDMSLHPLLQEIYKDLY
Put plainly: Transactivation of PPARgamma in human HepG2 cells assessed as CD36 mRNA expression at 10 uM after 8 to 16 hrs by SYBR green based qRT-PCR analysis relative to DMSO control. It counts as cell-based. In a few lines:
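HepG2 cells treated 8 or 16 h with compound or 0.1% DMSO, washed in cold PBS, RNA extracted; SYBR Green qRT-PCR in duplicate, ≥4 independent experiments (n = 3 for CD36/FAM3A). ΔΔCt method with GAPDH reference; expression as % of vehicle (100%). Pioglitazone 1 μM used as positive control for the PPARγ genes.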

The target in series [2] is Retinoic acid receptor alpha (Homo sapiens) (UniProt P10276). In words: Transactivation of human GAL4-fused RARalpha ligand binding domain expressed in […] cells at 10 uM after 12 to 14 hrs by dual-glo luciferase reporter gene assay. It counts as cell-based. In a few lines:
(§1)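 HEK293T cells in DMEM/10% FCS, Opti-MEM before Lipofectamine LTX transfection with pFR-Luc reporter, pRL-SV40 and pFA-CMV GAL4–LBD plasmid. 5 h later compound in 0.1% DMSO, Opti-MEM, overnight (12−14 h). Dual luciferase; firefly/renilla ×1000 = RLU, fold over DMSO control; triplicates, ≥3 independent repeats.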
A general note: Reporter assays use an easily measured gene product as a stand-in for the process of interest.

The nature of series [3]: Tmax in C57BL/6JRj mouse at 10 mg/kg, po measured up to 480 mins post dose by LC-MS analysis. It counts as ADME, organism-based. As to conditions: in vivo. The method, boiled down:
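Male C57BL/6JRj mice (23−26 g), six dosed once orally at 10 mg/kg in water with 1% HPMC/Tween 80 (99:1), three vehicle. Tail-vein blood (20 μL) at 15, 30, 60, 120, 240 and 480 min, last by retro-orbital puncture. Blood spiked, acetonitrile precipitation with griseofulvin internal standard, LC−MS on phenyl-hexyl column. Noncompartmental PK analysis.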

The target in series [4] is T2, Bile acid receptor (Homo sapiens) (UniProt Q96RI1).
T2 sequence (whole entry): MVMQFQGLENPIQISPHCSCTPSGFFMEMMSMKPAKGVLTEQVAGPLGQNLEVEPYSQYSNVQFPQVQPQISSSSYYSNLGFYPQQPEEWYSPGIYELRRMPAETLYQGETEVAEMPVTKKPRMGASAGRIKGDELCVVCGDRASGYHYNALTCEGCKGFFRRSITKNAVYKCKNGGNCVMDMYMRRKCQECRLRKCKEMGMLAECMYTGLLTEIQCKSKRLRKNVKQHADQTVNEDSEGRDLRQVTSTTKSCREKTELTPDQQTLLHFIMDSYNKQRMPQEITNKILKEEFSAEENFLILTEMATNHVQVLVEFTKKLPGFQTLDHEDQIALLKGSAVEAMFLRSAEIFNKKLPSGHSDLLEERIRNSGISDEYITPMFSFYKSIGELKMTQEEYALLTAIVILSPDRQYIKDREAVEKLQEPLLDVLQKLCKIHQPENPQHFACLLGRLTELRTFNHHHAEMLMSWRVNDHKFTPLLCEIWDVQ
Put plainly: Transactivation of FXR in human HepG2 cells assessed as SREBP1c mRNA expression at 1 uM after 8 to 16 hrs by SYBR green based qRT-PCR analysis relative to DMSO control. Format: cell-based. In a few lines:
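HepG2 cells incubated with test compound (0.1 and 1 μM) or 0.1% DMSO for 8 or 16 h, washed in cold PBS, RNA extracted; target mRNA by SYBR Green qRT-PCR, duplicate samples, ≥4 independent experiments; comparative ΔΔCt with GAPDH reference, vehicle set as 100%.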
On the technique in general: Quantitative PCR measures a nucleic acid by following its amplification.

In series [5] the target is Retinoic acid receptor RXR-beta (Homo sapiens) (UniProt P28702). Put plainly: Transactivation of human GAL4-fused RXRbeta ligand binding domain expressed in […] cells at 10 uM after 12 to 14 hrs by dual-glo luciferase reporter gene assay. It counts as cell-based. In a few lines:
as §1

The target in series [6] is Retinoic acid receptor beta (Homo sapiens) (UniProt P10826). Put plainly: Transactivation of human GAL4-fused RARbeta ligand binding domain expressed in […] cells at 10 uM after 12 to 14 hrs by dual-glo luciferase reporter gene assay. It counts as cell-based. The method, boiled down: as §1
Retinoic acid receptor beta (Homo sapiens), sequence (P10826 whole entry, the tested form may be a part): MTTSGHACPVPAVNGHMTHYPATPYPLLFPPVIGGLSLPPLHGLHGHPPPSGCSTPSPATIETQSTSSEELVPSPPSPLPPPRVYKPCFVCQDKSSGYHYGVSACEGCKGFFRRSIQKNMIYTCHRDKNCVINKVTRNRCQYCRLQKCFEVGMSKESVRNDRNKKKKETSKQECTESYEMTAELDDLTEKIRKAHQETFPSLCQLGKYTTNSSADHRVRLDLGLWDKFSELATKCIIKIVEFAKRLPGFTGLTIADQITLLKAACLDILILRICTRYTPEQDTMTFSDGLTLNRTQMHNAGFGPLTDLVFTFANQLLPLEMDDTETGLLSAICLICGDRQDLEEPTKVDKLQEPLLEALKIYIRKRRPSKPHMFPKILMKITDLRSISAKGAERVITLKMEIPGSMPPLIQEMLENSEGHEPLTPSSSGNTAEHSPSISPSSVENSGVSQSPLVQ
A further series has as its system Mus musculus. Put plainly: In vivo activation of FXR in C57BL/6JRj mouse liver assessed as CYP7A1 mRNA expression at 10 mg/kg, po measured up to 480 mins post dose by qRT-PCR analysis relative to control. As to conditions: 8 h. It counts as ADME, organism-based. The method, boiled down:
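Male C57BL/6JRj mice (23−26 g), single oral 10 mg/kg in water with 1% HPMC/Tween 80 (99:1); vehicle group n = 3, treated n = 6. Livers taken 8 h postdose, snap-frozen; cells pressed through 40 μm strainer, total RNA extracted, qRT-PCR with ΔΔCt, % of vehicle.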

For series [7], the target named is G-protein coupled bile acid receptor 1 (Homo sapiens) (UniProt Q8TDU6). Put plainly: Antagonist activity at TGR5 (unknown origin) at 10 uM.
G-protein coupled bile acid receptor 1 (Homo sapiens), sequence (Q8TDU6 whole entry): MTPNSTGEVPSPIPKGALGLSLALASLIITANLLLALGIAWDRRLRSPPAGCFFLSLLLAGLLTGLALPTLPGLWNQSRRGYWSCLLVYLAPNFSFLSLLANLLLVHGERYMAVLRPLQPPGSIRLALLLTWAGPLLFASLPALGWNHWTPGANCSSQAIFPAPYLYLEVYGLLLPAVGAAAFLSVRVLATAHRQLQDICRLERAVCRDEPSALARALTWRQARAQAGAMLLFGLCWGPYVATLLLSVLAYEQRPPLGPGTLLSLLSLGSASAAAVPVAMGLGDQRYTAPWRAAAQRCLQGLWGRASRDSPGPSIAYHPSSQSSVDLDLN
The test system of the next series is Liver. In words: Drug metabolism in Sprague-Dawley rat liver microsomes assessed as 4-tert-butyl-N-(2-chloro-4-(methylsulfonamido)benzyl)-3-hydroxybenzamide formation at 10 uM preincubated with NADPH regenerating system for 5 mins followed by addition of liver microsomes by LC-MS/MS method. It counts as ADME, microsome. (In general: Liver microsomes are a subcellular fraction often used to study metabolism.)

These results are taken from ChEMBL document CHEMBL4017509, “A Dual Modulator of Farnesoid X Receptor and Soluble Epoxide Hydrolase To Counter Nonalcoholic Steatohepatitis” (J Med Chem, 2017).

Activity calls are given as the source filed them. The rule behind the calls is not given here.

Retinoic acid receptor RXR-beta (Homo sapiens), sequence (P28702 whole entry, the tested form may be a part): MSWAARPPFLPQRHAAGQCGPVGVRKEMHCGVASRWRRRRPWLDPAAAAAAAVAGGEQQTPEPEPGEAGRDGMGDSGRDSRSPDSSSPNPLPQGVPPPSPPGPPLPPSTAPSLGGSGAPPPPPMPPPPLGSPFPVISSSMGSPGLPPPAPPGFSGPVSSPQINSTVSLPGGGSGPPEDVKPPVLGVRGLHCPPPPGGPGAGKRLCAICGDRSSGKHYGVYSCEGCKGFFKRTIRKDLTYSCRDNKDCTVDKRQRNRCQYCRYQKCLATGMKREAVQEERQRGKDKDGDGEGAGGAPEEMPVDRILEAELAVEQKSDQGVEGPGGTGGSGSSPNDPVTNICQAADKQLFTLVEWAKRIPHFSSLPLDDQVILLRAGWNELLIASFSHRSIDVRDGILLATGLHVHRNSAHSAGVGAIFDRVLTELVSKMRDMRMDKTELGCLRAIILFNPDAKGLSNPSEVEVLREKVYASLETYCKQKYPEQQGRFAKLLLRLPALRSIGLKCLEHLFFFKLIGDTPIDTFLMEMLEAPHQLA
Retinoic acid receptor alpha (Homo sapiens), sequence (P10276 whole entry, the tested form may be a part): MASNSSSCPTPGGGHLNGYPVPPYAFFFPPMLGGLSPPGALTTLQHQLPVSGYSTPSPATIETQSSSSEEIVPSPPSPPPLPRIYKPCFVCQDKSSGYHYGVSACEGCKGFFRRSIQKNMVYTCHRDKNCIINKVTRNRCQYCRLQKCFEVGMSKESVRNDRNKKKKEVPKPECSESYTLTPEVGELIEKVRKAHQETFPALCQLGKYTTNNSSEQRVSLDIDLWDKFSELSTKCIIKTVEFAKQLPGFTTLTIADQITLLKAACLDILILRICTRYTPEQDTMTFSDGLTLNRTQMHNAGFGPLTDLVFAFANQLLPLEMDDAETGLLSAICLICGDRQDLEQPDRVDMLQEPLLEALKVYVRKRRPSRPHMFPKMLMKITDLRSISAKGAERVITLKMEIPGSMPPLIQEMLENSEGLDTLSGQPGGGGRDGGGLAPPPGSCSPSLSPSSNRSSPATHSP

As usually defined, the Tmax is the time from dosing to the highest level. `CC(C)(C)c1ccc(C(=O)NCc2ccc(NS(C)(=O)=O)cc2Cl)cc1`: the values for the Activity (in [1]; in series [4]; in the series with Mus musculus) were 129%, 36% and 70%, respectively. The outcome in [2], in [5] and in [6] was inactive. The Tmax in series [3] was found to be 30 min. Further, the inhibition entry in series [7] was “inactive”. The Drug metabolism entry in the series on Liver was “Metabolite_Notdetected”.
